# Assay results from publication PMC8892681 (ACS Omega, 2022).
# Entries after “also recorded” stand apart in the source; their conditions may differ. Read-outs that look alike come from different tables or passages of the source.
# Key:
# C. difficile = experiment: MIC by broth microdilution against C. difficile; assay type: cell-based, Clostridioides difficile
# Caco-2 cell permeability = assay type: in vitro ADME; details: human, Caco-2, pH 7.4
# VREfm [1] = experiment: MIC by broth microdilution against E. faecium; assay type: cell-based, Enterococcus faecium; details: for fold loss in activity against E. faecium: compared with analogue 1
# Caco-2 cell monolayers = experiment: Caco-2 cell permeability; assay type: in vitro ADME
# [2] = test system: C. difficile strain EDN0008; experiment: Time-kill assay against C. difficile; assay type: cell-based, Clostridioides difficile
# VREfm [3] = details: range of clinically relevant E. faecium strains; cited from earlier work
# HepG2 = details: cited from earlier work
# human erythrocytes [4] = details: cited from earlier work
# [5] = test system: E. faecium strain Aus0085; experiment: Time-kill assay against E. faecium; assay type: cell-based, Enterococcus faecium
# [6] = Pharmacokinetics and urinary/faecal recovery after oral administration in rats; assay type: in vivo, Sprague Dawley rats; details: 30 mg/kg; for AUC(0-inf) / Cmax / Tmax / half-life: male, Sprague Dawley, rat, plasma, po; for % dose in urine (0–48 h): unchanged compound, male Sprague Dawley rats, oral, mean ± SD n = 3
# human erythrocytes [7] = experiment: Haemolysis assay; assay type: cell-based; details: 1 h, 37 °C
# Summary of the method: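 Human whole blood collected in K2-EDTA and pelleted at 500 g for 5 min. RBCs washed twice in saline and once in PBS, then diluted 1:50 in PBS. Test compound made at 20× in DMSO and added 1:20 (final 0.125−128 mg/L). Incubated 1 h at 37 °C. Controls were DMSO vehicle and 1% (v/v) Triton X-100. After centrifugation at 500g, supernatant A450 was read. Three biological replicates.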
# [8] = exposure to 4 μg/mL, up to 48 h
compound,measurement,setting,value
"CC(CN)c1ccc(Oc2ccc(-c3noc(-c4ccc(O)cc4)n3)cc2)cc1.Cl (racemic) [15f, (RS)-4-(3-(4-(4-(1-Aminopropan-2-yl)phenoxy)phenyl)-1,2,4-oxadiazol-5-yl)phenol Hydrochloride]",fold loss in potency against C. difficile,C. difficile; compared with the ethyl linker 15e,5 fold
COC(=O)c1ccccc1-c1c2ccc(=N)cc-2oc2cc(N)ccc12 [rhodamine 123],Papp A→B at 120 min,Caco-2 cell permeability,1.6 ± 0.13 ×10⁻⁶ cm/s
same,Papp B→A at 120 min,Caco-2 cell permeability,12 ± 2.7 ×10⁻⁶ cm/s
same,efflux ratio at 120 min,Caco-2 cell permeability,7.3
"Cl.NCc1ccc(Oc2ccc(-c3noc(-c4ccc(O)cc4)n3)cc2)cc1 [15d, 4-(3-(4-(4-(Aminomethyl)phenoxy)phenyl)-1,2,4-oxadiazol-5-yl)phenol Hydrochloride]",fold loss in activity against E. faecium,VREfm [1],2 fold
CC(C)NCC(O)COc1cccc2ccccc12 (centres unmarked) [propranolol],Papp A→B at 120 min,Caco-2 cell permeability,42 ± 2.5 ×10⁻⁶ cm/s
lucifer yellow,Papp,"Caco-2 cell monolayers; low permeability marker, acceptor solution",< 1 10^–6 cm/s
"Cl.NCc1ccccc1Oc1ccc(-c2noc(-c3ccc(O)cc3)n2)cc1 [15a, 4-(3-(4-(2-(Aminomethyl)phenoxy)phenyl)-1,2,4-oxadiazol-5-yl)phenol Hydrochloride]",fold loss in activity against E. faecium,VREfm [1],4 fold
"Oc1ccc(-c2nc(-c3ccc(Oc4ccccc4)cc3)no2)cc1 [compound 1, 4-(3-(4-Phenoxyphenyl)-1,2,4-oxadiazol-5-yl)phenol]",killing activity in time-kill assay,[2],rapid bactericidal activity
same,E. faecium MIC90,VREfm [3],2 µg/mL
same,HepG2 viability,HepG2; at concentrations higher than 2 μg/mL,reduced viability
same,toxicity against HepG2,HepG2; at the E. faecium MIC90 (2 μg/mL),not toxic
same,concentration leading to haemolysis in human erythrocytes,human erythrocytes [4],> 64 µg/mL
same,time to 100% kill of VREfm,[5]; 4 μg/mL,≤ 24 h
same,time to 100% kill of VREfm,[5]; 8 μg/mL (2× MIC of 15e),≤ 1 h
same,regrowth of VREfm in time-kill assay,[5]; [8],rebounding growth of VREfm was observed after 48 h
same,regrowth of VREfm in time-kill assay,[5]; exposure to 8 μg/mL,no rebounding growth observed
"CN[C@H](CC(C)C)C(=O)N[C@H]1C(=O)N[C@@H](CC(N)=O)C(=O)N[C@H]2C(=O)N[C@H]3C(=O)N[C@H](C(=O)N[C@H](C(=O)O)c4cc(O)cc(O)c4-c4cc3ccc4O)[C@H](O)c3ccc(c(Cl)c3)Oc3cc2cc(c3O[C@@H]2O[C@H](CO)[C@@H](O)[C@H](O)[C@H]2O[C@H]2C[C@](C)(N)[C@H](O)[C@H](C)O2)Oc2ccc(cc2Cl)[C@H]1O [Vancomycin, vancomycin, reference compound]",killing activity in time-kill assay,"[2]; C. difficile EDN0008, 1 at ≥2 × MIC (12–48 μg/mL), vancomycin 8 μg/mL",bacteriostatic activity
same,C. difficile MIC,"C. difficile; broth microdilution, 48 h anaerobic, biological triplicate",2 µg/mL
"O=C(O)CCc1ccc(Oc2ccc(-c3noc(-c4ccc(O)cc4)n3)cc2)cc1 [9g, 3-(4-(4-(5-(4-Hydroxyphenyl)-1,2,4-oxadiazol-3-yl)phenoxy)phenyl)propanoic Acid]",fold loss in potency against C. difficile,C. difficile; 4 position versus same substituent at 2 and 3 positions / analogue 1,4 fold
"Cl.NCCc1ccc(Oc2ccc(-c3noc(-c4ccc(O)cc4)n3)cc2)cc1 [15e, 4-(3-(4-(4-(2-Aminoethyl)phenoxy)phenyl)-1,2,4-oxadiazol-5-yl)phenol Hydrochloride]",AUC(0-inf),[6],0.9 ± 0.22 µM·h
same,Cmax,[6],160 ± 38 nM
same,Tmax,[6],2.5 h
same,half-life,[6],2 ± 0.3 h
same,% dose in urine (0–48 h),[6],0.08 ± 0.03%
same,time to 100% kill of C. difficile,[2],≤ 3 h
same,time to 100% kill of VREfm,[5]; 4 μg/mL,≤ 24 h
same,time to 100% kill of VREfm,[5]; 8 μg/mL (2× MIC of 15e),≤ 1 h
same,regrowth of VREfm in time-kill assay,[5]; [8],remained undetectable
same,regrowth of VREfm in time-kill assay,[5]; exposure to 8 μg/mL,no rebounding growth observed
same,concentration leading to substantial levels of haemolysis,human erythrocytes [7],≥ 64 µg/mL
same,fold loss in activity against E. faecium,VREfm [1],2 fold
"C[N+](C)(C)CCc1ccc(Oc2ccc(-c3noc(-c4ccc(O)cc4)n3)cc2)cc1.[I-] [26a, 2-(4-(4-(5-(4-Hydroxyphenyl)-1,2,4-oxadiazol-3-yl)phenoxy)phenyl)-N,N,N-trimethylethan-1-aminium Iodide]",AUC(0-inf),[6],0.28 ± 0.27 µM·h
same,Cmax,[6],39 ± 46 nM
same,Tmax,[6],2.8 ± 2 h
same,half-life,[6],5.3 ± 2.1 h
same,% dose in urine (0–48 h),[6],0.06 ± 0.03%
same,permeability across Caco-2 cell monolayer (in words),"Caco-2 cell monolayers; not detected in acceptor chamber, fully recovered in donor chamber",complete impermeability; also recorded: no detectable permeability
same,fold decrease in activity against E. faecium,VREfm [1]; compared with the primary amine 15e,2 fold
"Cl.NCCCc1ccc(Oc2ccc(-c3noc(-c4ccc(O)cc4)n3)cc2)cc1 [15h, 4-(3-(4-(4-(3-Aminopropyl)phenoxy)phenyl)-1,2,4-oxadiazol-5-yl)phenol Hydrochloride]",fold increase in activity against E. faecium,VREfm [1]; propylamine versus ethylamine linker (15e),2 fold
"Cl.NCCc1ccccc1Oc1ccc(-c2noc(-c3ccc(O)cc3)n2)cc1 [15b, 4-(3-(4-(2-(2-Aminoethyl)phenoxy)phenyl)-1,2,4-oxadiazol-5-yl)phenol Hydrochloride]",fold loss in activity against E. faecium,VREfm [1],4 fold
